Screens from PubChem.
Sampled rows, rich in hits. Any-hit rate of the full collection: about 2.9%.
SENP8 block-1 = SENP8 protease inhibition | Q96LD8 | purified SENP8, Z-RLRGG-aminoluciferin cleavage, luminescence | inhibition, % at 10 µM | hit rate 1.2% among 330,000 | AID 2540; in the data active means inhibition above about 50%
Target sequence (Q96LD8 whole entry, looked up): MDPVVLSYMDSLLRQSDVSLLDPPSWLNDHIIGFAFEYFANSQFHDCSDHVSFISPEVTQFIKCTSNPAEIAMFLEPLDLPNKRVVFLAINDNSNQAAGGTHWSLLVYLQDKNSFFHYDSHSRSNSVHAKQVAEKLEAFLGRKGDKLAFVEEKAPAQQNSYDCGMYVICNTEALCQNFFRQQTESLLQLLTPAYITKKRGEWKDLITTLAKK
HSP90 refold inh = HSP90 refolding inhibition in rabbit reticulocyte lysate | luciferase refolding luminescence, 3 h | inhibition, % at 5.6 µM | hit rate 0.91% among 290,000 | AID 1789;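 active means inhibition above the screen-wide mean plus 3 SD, computed separately per campaign, cut at about 16% in these data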;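 further: 0% = DMSO wells and 100% = 60 µM geldanamycin wells; inhibitors lower the luminescence because luciferase stays unfolded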
SENP7 block = inhibitors of human SENP7 protease. Q9BQF6. recombinant SENP7, Z-RLRGG-aminoluciferin luminescence, 40 min. inhibition, % at 5 µM. hit rate 1.5% among 330,000. AID 434973;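 active means inhibition above about 50% at the single test dose, limit read from the data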;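 further: plate controls were DMSO with enzyme for no effect and no enzyme buffer wells for full effect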
SENP6 inh = SENP6 protease inhibition; Q9GZR1; Recombinant SENP6 catalytic domain, aminoluciferin luminescence; inhibition, % at 10 µM; hit rate 1.8% among 330,000; AID 2599;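 active means inhibition above about 50% at the single tested dose, limit read from the data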;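 further: plate controls were DMSO wells with enzyme for no effect and DMSO wells lacking enzyme for full effect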
SENP1 inh = inhibitors of human SENP1 SUMO protease catalytic domain | hit rate 0.21% among 360,000 | inhibition, % at 10 µM | AID 624204 | recombinant SENP1 catalytic domain, CyPet-SUMO1-YPet FRET cleavage | Q9P0U3;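 active means inhibition at least 30% at 10 µM, raw YFP signal under a set limit, fluorescence ratio 0.5 to 1.5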;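 further: 0% = enzyme with DMSO and 100% = no enzyme wells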
Target sequence (Q9P0U3 419-644 limits assumed): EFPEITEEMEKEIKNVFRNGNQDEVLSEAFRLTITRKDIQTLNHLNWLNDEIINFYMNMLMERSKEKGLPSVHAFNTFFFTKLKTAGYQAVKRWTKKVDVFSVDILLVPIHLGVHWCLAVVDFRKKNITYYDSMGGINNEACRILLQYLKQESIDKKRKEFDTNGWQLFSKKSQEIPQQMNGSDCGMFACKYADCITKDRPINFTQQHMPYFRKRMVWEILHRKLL
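Material – human SENP1 catalytic domain · Input – SENP1 enzyme, 20 pM final · Compound dosing – single concentration of 10 µM compound, 0.5% DMSO final · Timing – enzyme reaction for 50 min at room temperature, dark · Measured by – FRET fluorescence in CFP and YFP emission channels · Control set – no-enzyme wells low, DMSO-plus-enzyme wells high control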
SENP8 block-2 = blocks human SENP8 cleavage of Nedd8 substrate; Q96LD8; recombinant SENP8, Nedd8 substrate fluorescence; inhibition, % at 20 µM; hit rate 0.64% among 360,000; AID 602440; in the data active means inhibition mostly above about 40%, no sharp cut-off; inactive means mostly below about 27%
SENP8 conf = human SENP8 inhibition, confirmed | hit rate 40% among 6,200 | Recombinant SENP8, Z-RLRGG-aminoluciferin luminescence, 60 min | shares compounds with SENP7 block | inhibition, % at 12.5 µM;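 active means mean inhibition across replicates above about 50%, limit read from the data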
SENP6 conf = human SENP6 inhibition, confirmed; hit rate 58% among 6,200; recombinant SENP6, Z-RLRGG-aminoluciferin luminescence; shares compounds with SENP7 block; inhibition, % at 12.5 µM
SENP7 confirm = human SENP7 inhibition, confirmed | shares compounds with SENP7 block | recombinant SENP7, Z-RLRGG-aminoluciferin luminescence, 40 min | inhibition, % at 12.5 µM | hit rate 69% among 6,200
Casp3 select = inhibits human caspase-3 in SENP selectivity test; shares compounds with SENP7 block; purified caspase-3, Z-DEVD-aminoluciferin luminescence, 60 min; inhibition, % at 12.5 µM; hit rate 60% among 6,200;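 active means mean inhibition above about 50%, limit read from the data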;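 further: plate controls were enzyme with DMSO for no effect and wells without caspase-3 for full effect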
Luc interf = counter-screen for SENP inhibitors: luminescence interference; shares compounds with SENP7 block; AID 488919; Pre-incubated SENP8/Z-RLRGG-aminoluciferin, luciferase luminescence interference; hit rate 39% among 6,200; inhibition, % at 12.5 µM;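 active means mean inhibition above about 50% when retested at one dose, limit read from the data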;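 further: plate controls were DMSO wells with completed reaction for no effect and substrate without enzyme for full effect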
* = called active by the depositor.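 How the source made its calls, unless noted: active means mean inhibition above about 50% in the one-dose retest (limit read from the data); inactive means the rest.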

Screening Cc1ccc(Cl)cc1N1CCN(S(=O)(=O)N2CCCCC2)CC1 returned HSP90 refold inh 4, SENP1 inh 3 and SENP8 block-2 13.
`O=C(CNc1cccc2ccccc12)N/N=C/c1ccc([N+](=O)[O-])o1` gave SENP8 block-1 9, HSP90 refold inh 2, SENP7 block 39, SENP6 inh 80*, SENP1 inh -3, SENP8 block-2 -99, SENP8 conf 22, SENP6 conf 40, SENP7 confirm 12, Casp3 select 0 and Luc interf -1.
For CCC(C)NC(=O)c1cc2cc3ccc(OC)cc3nc2s1 (stereo not drawn) the results were SENP8 block-1 36, HSP90 refold inh 4, SENP7 block 60*, SENP6 inh -7, SENP1 inh -1, SENP8 block-2 -313, SENP8 conf 37, SENP6 conf 61*, SENP7 confirm 87*, Casp3 select 72* and Luc interf 37.
`CC(C)(C)CC(C)(C)c1ccc(O)c(Cc2ccc(Cl)cc2Cl)c1` gave SENP1 inh 3 and SENP8 block-2 -4.
For CCS(=O)(=O)Nc1cccc(-c2nc3cccnc3s2)c1 the results were SENP8 block-1 -7, HSP90 refold inh -5, SENP7 block 9, SENP6 inh -18, SENP1 inh -1 and SENP8 block-2 -92.
For O=C(Nc1cccc([N+](=O)[O-])c1)c1ccc2c(c1)OCCO2 the results were SENP8 block-1 63*, HSP90 refold inh 0, SENP7 block 75*, SENP6 inh 72*, SENP1 inh 1, SENP8 block-2 8, SENP8 conf 68*, SENP6 conf 70*, SENP7 confirm 93*, Casp3 select 72* and Luc interf 80*.
For N/C(=N\OC(=O)c1ccc(Cl)cc1)c1ccc(Cl)cc1 the results were SENP8 block-1 -13, HSP90 refold inh -2, SENP7 block 54*, SENP6 inh 9, SENP1 inh 3, SENP8 block-2 9, SENP8 conf 9, SENP6 conf 7, SENP7 confirm 13, Casp3 select 6 and Luc interf -2.
`COc1ccccc1CNC(=O)Cc1ccccc1` gave SENP8 block-1 -8, HSP90 refold inh -1, SENP7 block 4, SENP6 inh -26, SENP1 inh -2 and SENP8 block-2 -2.
CC1CC(C)CN(C(=O)CCC(=O)Nc2nnc(C3CCCCC3)s2)C1 (stereo not drawn) was read as SENP8 block-1 -9, HSP90 refold inh -3, SENP7 block 12, SENP6 inh -2, SENP1 inh 0 and SENP8 block-2 8.
Screening O=C(Oc1ccccc1)c1ccc(COC(=O)c2cnccn2)cc1 returned SENP8 block-1 76*, HSP90 refold inh -5, SENP7 block 89*, SENP6 inh 94*, SENP1 inh 2, SENP8 block-2 16, SENP8 conf -22, SENP6 conf 80*, SENP7 confirm 97*, Casp3 select 87* and Luc interf 85*.
For O=C(Nc1cccnc1)c1ccc(Cl)c(S(=O)(=O)N2CCCCC2)c1 the results were SENP8 block-1 -4, HSP90 refold inh -3, SENP7 block -11, SENP6 inh -2, SENP1 inh -1 and SENP8 block-2 7.
COc1cccc(C(=O)Oc2ccc3ccc(O)cc3c2)c1 was read as SENP8 block-1 38, HSP90 refold inh 1, SENP7 block 38, SENP6 inh 69*, SENP8 conf 46, SENP6 conf 64*, SENP7 confirm 80*, Casp3 select 17 and Luc interf 13.
`CN(C)c1ccc(N=Nc2cccc3ccoc23)cc1` gave SENP8 block-1 84*, HSP90 refold inh 1, SENP7 block 90*, SENP6 inh 86*, SENP1 inh 5, SENP8 block-2 24, SENP8 conf 77*, SENP6 conf 77*, SENP7 confirm 94*, Casp3 select 48 and Luc interf 28.
CCn1c(O)c(C=Nc2ccccc2)sc1=S was read as SENP8 block-1 69*, HSP90 refold inh -2, SENP7 block 70*, SENP6 inh 81*, SENP8 conf 44, SENP6 conf 51*, SENP7 confirm 96*, Casp3 select 61* and Luc interf 11.
For CCc1ccc2oc(-c3cccc(NC(=O)c4cccnc4)c3)nc2c1 the results were SENP8 block-1 37, HSP90 refold inh -2, SENP7 block 47, SENP6 inh 61*, SENP1 inh 0, SENP8 block-2 12, SENP8 conf 6, SENP6 conf -4, SENP7 confirm -1, Casp3 select 1 and Luc interf 2.
For COc1ccc(/C(N)=N/OC(=O)Cc2cccs2)cc1OC the results were SENP8 block-1 -10, HSP90 refold inh 2, SENP7 block -1, SENP6 inh -1, SENP1 inh -1 and SENP8 block-2 11.
Screening Cc1cccn2cc(-c3cc4ccccc4oc3=O)nc12 returned SENP8 block-1 23, HSP90 refold inh 7, SENP7 block 23, SENP6 inh 22, SENP1 inh -104 and SENP8 block-2 -456.
Screening Cc1ccccc1OCC(=O)Nc1nnc(C2CCCC2)s1 returned SENP8 block-1 -3, HSP90 refold inh 1, SENP7 block 2, SENP6 inh 5, SENP1 inh 0 and SENP8 block-2 6.
Screening Oc1c(-c2cc(-c3ccco3)[nH]n2)ccc2ccccc12 returned SENP8 block-1 55*, HSP90 refold inh -1, SENP7 block 55*, SENP6 inh 44, SENP1 inh 8, SENP8 block-2 -11, SENP8 conf 3, SENP6 conf 69*, SENP7 confirm 86*, Casp3 select 17 and Luc interf 5.
Oc1c(Br)cc(/C=N/Nc2nncc3ccccc23)cc1Br was read as SENP8 block-1 69*, HSP90 refold inh 3, SENP7 block 17, SENP6 inh 72*, SENP8 conf 8, SENP6 conf 11, SENP7 confirm -1, Casp3 select 7 and Luc interf 0.
